Assay [1] is described as follows: Antioxidant activity assessed as hydrogen peroxide scavenging activity at 100 ug/ml relative to control. The format is functional.
Assay [2] in a line: Antioxidant activity assessed as ABTS radical scavenging activity by spectrophotometric analysis. The format is functional. In short, it runs like this:
(§1)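 Radical scavenging by ABTS, DPPH or hydroxyl radical, read spectrophotometrically. Activity was calculated from the percentage decrease in absorbance, with resveratrol as the positive control. Values are given with the standard deviation (SD).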

Assay [3] in a line: Antioxidant activity assessed as hydroxyl radical scavenging activity by spectrophotometric analysis. The assay is classed as functional. A digest of the protocol:
as §1

Assay [4] is described as follows: Antioxidant activity assessed as DPPH radical scavenging activity by spectrophotometric analysis. The format is functional. In short, it runs like this:
as §1
Background: The DPPH test is a chemical assay of radical scavenging.

The subject of assay [5] is Mus musculus. As to the kind of experiment: Antiinflammatory activity in para-xylene-induced mouse model of ear swelling assessed as inhibition in swelling rate at 25 mg/kg, po treated for 2 hrs followed by xylene addition relative to control. The format is functional. In short, it runs like this: (§2)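 Mouse ear edema induced by para-xylene. Oral doses were 25, 50 or 100 mg/kg, given 2 h before xylene was applied. Each group had 5 mice. The inhibition rate (%) was taken relative to the vehicle group, with indomethacin as the positive control.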

In assay [6] the test system is Mus musculus. Put plainly: Antiinflammatory activity in para-xylene-induced mouse model of ear swelling assessed as inhibition in swelling rate at 50 mg/kg, po treated for 2 hrs followed by xylene addition relative to control. The assay is classed as functional. A digest of the protocol:
as §2

In assay [7] the test system is Mus musculus. Put plainly: Antiinflammatory activity in para-xylene-induced mouse model of ear swelling assessed as edema at 100 mg/kg, ip (reference value: 8.70 +/- 0.90 mg). The format is functional. In short, it runs like this: (§3)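 Mouse ear swelling induced by para-xylene. Dosing was 100 mg/kg intraperitoneal with DMSO as vehicle, and the vehicle group was also given 100. Each group had 5 mice. Edema was recorded in mg as mean ± S.D., and the inhibition rate (%) was taken relative to the vehicle group. Indomethacin at 100 mg/kg served as the reference.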

The test system of assay [8] is Mus musculus. Put plainly: Antiinflammatory activity in para-xylene-induced mouse model of ear swelling assessed as inhibition in swelling rate at 100 mg/kg, po treated for 2 hrs followed by xylene addition relative to control. The assay is classed as functional. A digest of the protocol: (§4)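 Mouse ear edema induced by para-xylene. A single oral dose of 100 mg/kg was given at set intervals (1, 2, 3, 4, 5 or 24 h) before xylene was applied. Each group had 5 mice. The inhibition rate (%) was taken relative to the vehicle group. Indomethacin at 100 mg/kg served as the reference.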

The subject of assay [9] is Mus musculus. Put plainly: Antiinflammatory activity in para-xylene-induced mouse model of ear swelling assessed as inhibition in swelling rate at 100 mg/kg, po treated for 4 hrs followed by xylene addition relative to control. The format is functional. A digest of the protocol:
as §4

Assay [10] has as its system Mus musculus. Put plainly: Antiinflammatory activity in para-xylene-induced mouse model of ear swelling assessed as inhibition in swelling rate at 100 mg/kg, po treated for 1 hr followed by xylene addition relative to control. The format is functional. In short, it runs like this:
as §4

The test system of assay [11] is Mus musculus. Put plainly: Antiinflammatory activity in para-xylene-induced mouse model of ear swelling assessed as inhibition in swelling rate at 100 mg/kg, po treated for 5 hrs followed by xylene addition relative to control. The format is functional. In short, it runs like this: as §4
In assay [12] the test system is Mus musculus. As to the kind of experiment: Antiinflammatory activity in para-xylene-induced mouse model of ear swelling assessed as inhibition in swelling rate at 100 mg/kg, ip relative to control. The assay is classed as functional. A digest of the protocol:
as §3

For assay [13], the system named is Mus musculus. Put plainly: Antiinflammatory activity in para-xylene-induced mouse model of ear swelling assessed as inhibition in swelling rate at 100 mg/kg, po treated for 24 hrs followed by xylene addition relative to control. The format is functional. A digest of the protocol: as §4
Assay [14] relates to Mus musculus. Put plainly: Antiinflammatory activity in para-xylene-induced mouse model of ear swelling assessed as inhibition in swelling rate at 100 mg/kg, po treated for 3 hrs followed by xylene addition relative to control. The format is functional. In short, it runs like this: as §4
In assay [15] the target is T1, Prostaglandin G/H synthase 2 (Homo sapiens) (UniProt P35354).
T1 sequence (whole entry): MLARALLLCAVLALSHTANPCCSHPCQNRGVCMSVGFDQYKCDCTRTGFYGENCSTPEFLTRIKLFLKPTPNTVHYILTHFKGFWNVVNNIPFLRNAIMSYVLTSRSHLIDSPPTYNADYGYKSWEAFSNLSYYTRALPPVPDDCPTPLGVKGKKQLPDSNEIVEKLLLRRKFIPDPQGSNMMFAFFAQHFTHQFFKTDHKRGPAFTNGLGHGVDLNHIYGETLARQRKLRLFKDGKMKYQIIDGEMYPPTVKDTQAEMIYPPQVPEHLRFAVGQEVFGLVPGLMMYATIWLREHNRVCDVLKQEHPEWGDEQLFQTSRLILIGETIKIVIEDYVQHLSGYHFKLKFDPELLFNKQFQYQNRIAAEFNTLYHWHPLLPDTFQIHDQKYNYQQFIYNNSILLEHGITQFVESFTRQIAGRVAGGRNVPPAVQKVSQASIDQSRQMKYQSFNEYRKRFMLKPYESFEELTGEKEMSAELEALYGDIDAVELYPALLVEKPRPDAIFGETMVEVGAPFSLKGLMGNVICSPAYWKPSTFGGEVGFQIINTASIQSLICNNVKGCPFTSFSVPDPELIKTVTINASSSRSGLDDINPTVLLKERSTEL
Put plainly: Inhibition of COX2 (unknown origin) at 10 umol/l by ELISA relative to control. Background: An ELISA detects its analyte on a solid surface through an enzyme-linked reagent.

Here are results for 4 molecules from ChEMBL document CHEMBL4622871, “Synthesis, biological evaluation of benzothiazole derivatives bearing a 1,3,4-oxadiazole moiety as potential anti-oxidant and anti-inflammatory agents” (Bioorg Med Chem Lett, 2020).

Some results are limits rather than exact numbers.

With `C/C(=N\c1ccc([N+](=O)[O-])cc1)N1N=C(c2ccc(-c3ccccc3)cc2)OC1c1ccccc1O` (stereo not given), in [1], the Activity was under 51.2%.
Usually IC50 stands for the concentration that gives 50% inhibition. On to `Oc1ccc(/C=C/c2cc(O)cc(O)c2)cc1` [RESVERATROL], for which the IC50 is 1.42 mM in assay [2], 370 mM in [3] and 0.99 mM in [4].
As a reminder, the inhibition in vivo is the percentage by which the read-out fell short of the control. Regarding `COc1ccc2c(c1)c(CC(=O)O)c(C)n2C(=O)c1ccc(Cl)cc1` [INDOMETHACIN], in the assay on Mus musculus [5], the inhibition in vivo at 25 mg/kg was determined as 19.1%. In addition, the inhibition in vivo at 50 mg/kg in the assay on Mus musculus [6] is 25.9%. In addition, the Activity with Mus musculus [7] came to 5.15 mg. In addition, the inhibition in vivo at 100 mg/kg in the assay on Mus musculus [8] is 52.3 to 58.3%; in the assay with Mus musculus [9] it was 30.4%; with Mus musculus [10] it was 25.3%; in the assay with Mus musculus [11] it was 19.2%; in the assay with Mus musculus [12] it was 43.6%; in the assay with Mus musculus [13] it was 12.5%. The inhibition in vivo at 100 mg/kg with Mus musculus [14] stood at 46.1%.
In general, inhibition refers to the percentage by which the read-out fell short of the control. In assay [15], `Cc1cccc(-c2nnc(COc3ccc(/C=N/Nc4nc5ccccc5s4)cc3)o2)c1` yielded an inhibition of 35%.
